Results taken from ChEMBL document CHEMBL5154665, “Design, synthesis, biochemical evaluation, radiolabeling and in vivo imaging with high affinity class-IIa histone deacetylase inhibitor for molecular imaging and targeted therapy” (Eur J Med Chem, 2022).

Legend:
[1] = Inhibition of HDAC class 2a in human THP-1 cells using TFA-lysine as fluorogenic substrate by fluorescence microplate reader assay; assay type: cell-based
[2] = Inhibition of HDAC class 2a in human PANC-1 cells using TFA-lysine as fluorogenic substrate by fluorescence microplate reader assay; assay type: cell-based
[3] = Inhibition of HDAC class 2a in human L3.6pl cells using TFA-lysine as fluorogenic substrate by fluorescence microplate reader assay; assay type: cell-based
[4] = Inhibition of HDAC class 2a in human HT-29 cells using TFA-lysine as fluorogenic substrate by fluorescence microplate reader assay; assay type: cell-based
Outline: (§1)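 HT-29 cells were plated at 200,000 cells/well in RPMI without phenol red with 0.1% FBS, with 100 µM Boc-Lys-TFA for class IIa or 200 µM Boc-Lys-Ac for class I/IIb. Compounds ran as an 11-point curve (5% final DMSO), with 5 µM trichostatin A as the positive control. Incubation was 3 h at 37 °C, then trypsin developer with Tween 80 for 1 h to lyse cells and release fluorophore.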

[5] = target: T1, Class 1 histone deacetylase (Homo sapiens, UniProt Q13547+O15379+Q92769+Q9BY41); assay: Inhibition of HDAC class 1 in human THP-1 cells using TFA-lysine as fluorogenic substrate by fluorescence microplate reader assay; assay type: cell-based
[6] = target: T1, Class 1 histone deacetylase; assay: Inhibition of HDAC class 1 in human PANC-1 cells using TFA-lysine as fluorogenic substrate by fluorescence microplate reader assay; assay type: cell-based
[7] = target: T1, Class 1 histone deacetylase; assay: Inhibition of HDAC class 1 in human HT-29 cells using […] as fluorogenic substrate by fluorescence microplate reader assay; assay type: cell-based; outline: as §1
[8] = Inhibition of HDAC class 2b in human PANC-1 cells using TFA-lysine as fluorogenic substrate by fluorescence microplate reader assay; assay type: cell-based
[9] = Inhibition of HDAC class 2b in human L3.6pl cells using TFA-lysine as fluorogenic substrate by fluorescence microplate reader assay; assay type: cell-based
[10] = Inhibition of HDAC class 2a in human HT-29 cells using Boc-Lys-TFA as substrate incubated for 3 hrs by microplate reader assay; assay type: cell-based; conditions: HT-29, 3 h
[11] = target: T1, Class 1 histone deacetylase; assay: Inhibition of HDAC class 1 in human HT-29 cells using Boc-Lys-Ac as substrate incubated for 3 hrs by microplate reader assay; assay type: cell-based
Histone deacetylase 4 = Histone deacetylase 4 (Homo sapiens, UniProt P56524); assay: Inhibition of recombinant human HDAC4 using fluorogenic substrate by fluorescence microplate reader assay
Sequence of Histone deacetylase 4 (P56524 whole entry, canonical isoform): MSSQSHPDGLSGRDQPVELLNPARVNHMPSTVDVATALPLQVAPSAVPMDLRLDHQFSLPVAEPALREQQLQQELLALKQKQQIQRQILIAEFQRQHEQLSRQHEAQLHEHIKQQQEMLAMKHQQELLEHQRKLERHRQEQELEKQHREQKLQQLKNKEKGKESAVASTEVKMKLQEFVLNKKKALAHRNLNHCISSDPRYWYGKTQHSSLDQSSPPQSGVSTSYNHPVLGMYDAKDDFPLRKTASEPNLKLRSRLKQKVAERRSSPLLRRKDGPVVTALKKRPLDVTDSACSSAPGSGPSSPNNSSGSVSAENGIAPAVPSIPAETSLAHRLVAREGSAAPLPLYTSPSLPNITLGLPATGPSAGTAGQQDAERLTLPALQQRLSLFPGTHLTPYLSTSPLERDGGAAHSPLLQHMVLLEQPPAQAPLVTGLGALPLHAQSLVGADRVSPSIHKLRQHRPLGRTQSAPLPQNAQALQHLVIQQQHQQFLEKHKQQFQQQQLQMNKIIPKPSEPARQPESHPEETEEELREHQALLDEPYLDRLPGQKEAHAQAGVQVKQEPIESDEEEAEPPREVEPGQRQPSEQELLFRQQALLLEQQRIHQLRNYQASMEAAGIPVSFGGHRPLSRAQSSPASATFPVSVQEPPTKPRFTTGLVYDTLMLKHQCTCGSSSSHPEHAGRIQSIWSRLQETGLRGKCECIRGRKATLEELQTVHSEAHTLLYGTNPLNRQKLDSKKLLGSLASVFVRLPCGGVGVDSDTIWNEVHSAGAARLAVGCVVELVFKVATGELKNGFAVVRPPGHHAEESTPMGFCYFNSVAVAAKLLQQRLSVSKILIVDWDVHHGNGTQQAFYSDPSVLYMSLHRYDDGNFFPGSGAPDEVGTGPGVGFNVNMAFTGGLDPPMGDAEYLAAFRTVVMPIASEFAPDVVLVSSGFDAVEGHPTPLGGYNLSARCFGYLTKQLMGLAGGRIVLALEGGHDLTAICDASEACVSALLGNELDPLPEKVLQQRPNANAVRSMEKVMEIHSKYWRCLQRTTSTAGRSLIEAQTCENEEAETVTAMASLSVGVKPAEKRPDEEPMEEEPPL
Outline: (§2)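 Recombinant human HDAC isoforms were tested at 9 inhibitor dilutions in commercial fluorogenic enzyme kits, per the manufacturer's protocol. For class IIa enzymes, deacetylation of a TFA-lysine substrate lets trypsin release a fluorophore, read on a microplate reader. IC50 came from a nonlinear fit of % HDAC activity inhibition against compound concentration.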

Histone deacetylase 5 = Histone deacetylase 5 (Homo sapiens, UniProt Q9UQL6); assay: Inhibition of recombinant human HDAC5 using fluorogenic substrate by fluorescence microplate reader assay; outline: as §2
Sequence of Histone deacetylase 5 (Q9UQL6 whole entry): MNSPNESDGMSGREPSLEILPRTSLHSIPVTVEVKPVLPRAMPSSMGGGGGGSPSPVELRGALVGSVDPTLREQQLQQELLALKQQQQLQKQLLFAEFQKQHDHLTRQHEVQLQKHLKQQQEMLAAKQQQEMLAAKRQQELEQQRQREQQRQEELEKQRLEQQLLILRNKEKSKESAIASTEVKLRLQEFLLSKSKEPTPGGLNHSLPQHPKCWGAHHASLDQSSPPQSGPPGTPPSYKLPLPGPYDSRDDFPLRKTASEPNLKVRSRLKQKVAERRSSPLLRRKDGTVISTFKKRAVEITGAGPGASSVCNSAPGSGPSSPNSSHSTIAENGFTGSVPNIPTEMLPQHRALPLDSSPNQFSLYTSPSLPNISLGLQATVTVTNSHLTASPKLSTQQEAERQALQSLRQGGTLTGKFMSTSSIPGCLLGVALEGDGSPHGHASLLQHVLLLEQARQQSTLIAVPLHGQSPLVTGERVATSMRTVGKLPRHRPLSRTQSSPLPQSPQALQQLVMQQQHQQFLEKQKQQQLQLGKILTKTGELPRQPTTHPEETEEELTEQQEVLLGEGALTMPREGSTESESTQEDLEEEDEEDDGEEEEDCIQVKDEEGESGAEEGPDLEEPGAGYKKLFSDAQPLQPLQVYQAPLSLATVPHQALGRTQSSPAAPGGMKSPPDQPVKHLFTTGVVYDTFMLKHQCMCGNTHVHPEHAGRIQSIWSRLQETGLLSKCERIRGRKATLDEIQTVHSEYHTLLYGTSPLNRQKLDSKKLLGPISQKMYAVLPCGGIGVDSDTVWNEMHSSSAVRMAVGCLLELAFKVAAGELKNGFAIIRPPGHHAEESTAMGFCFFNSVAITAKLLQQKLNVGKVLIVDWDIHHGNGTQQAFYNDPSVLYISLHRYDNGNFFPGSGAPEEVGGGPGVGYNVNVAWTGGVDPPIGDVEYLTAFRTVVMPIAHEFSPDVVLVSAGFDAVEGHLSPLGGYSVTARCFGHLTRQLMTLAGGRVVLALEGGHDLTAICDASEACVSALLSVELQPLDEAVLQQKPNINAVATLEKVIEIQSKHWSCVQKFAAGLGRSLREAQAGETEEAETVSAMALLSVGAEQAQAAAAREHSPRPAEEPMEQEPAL

Histone deacetylase 9 = Histone deacetylase 9 (Homo sapiens, UniProt Q9UKV0); assay: Inhibition of recombinant human HDAC9 using fluorogenic substrate by fluorescence microplate reader assay; outline: as §2
Sequence of Histone deacetylase 9 (Q9UKV0 whole entry): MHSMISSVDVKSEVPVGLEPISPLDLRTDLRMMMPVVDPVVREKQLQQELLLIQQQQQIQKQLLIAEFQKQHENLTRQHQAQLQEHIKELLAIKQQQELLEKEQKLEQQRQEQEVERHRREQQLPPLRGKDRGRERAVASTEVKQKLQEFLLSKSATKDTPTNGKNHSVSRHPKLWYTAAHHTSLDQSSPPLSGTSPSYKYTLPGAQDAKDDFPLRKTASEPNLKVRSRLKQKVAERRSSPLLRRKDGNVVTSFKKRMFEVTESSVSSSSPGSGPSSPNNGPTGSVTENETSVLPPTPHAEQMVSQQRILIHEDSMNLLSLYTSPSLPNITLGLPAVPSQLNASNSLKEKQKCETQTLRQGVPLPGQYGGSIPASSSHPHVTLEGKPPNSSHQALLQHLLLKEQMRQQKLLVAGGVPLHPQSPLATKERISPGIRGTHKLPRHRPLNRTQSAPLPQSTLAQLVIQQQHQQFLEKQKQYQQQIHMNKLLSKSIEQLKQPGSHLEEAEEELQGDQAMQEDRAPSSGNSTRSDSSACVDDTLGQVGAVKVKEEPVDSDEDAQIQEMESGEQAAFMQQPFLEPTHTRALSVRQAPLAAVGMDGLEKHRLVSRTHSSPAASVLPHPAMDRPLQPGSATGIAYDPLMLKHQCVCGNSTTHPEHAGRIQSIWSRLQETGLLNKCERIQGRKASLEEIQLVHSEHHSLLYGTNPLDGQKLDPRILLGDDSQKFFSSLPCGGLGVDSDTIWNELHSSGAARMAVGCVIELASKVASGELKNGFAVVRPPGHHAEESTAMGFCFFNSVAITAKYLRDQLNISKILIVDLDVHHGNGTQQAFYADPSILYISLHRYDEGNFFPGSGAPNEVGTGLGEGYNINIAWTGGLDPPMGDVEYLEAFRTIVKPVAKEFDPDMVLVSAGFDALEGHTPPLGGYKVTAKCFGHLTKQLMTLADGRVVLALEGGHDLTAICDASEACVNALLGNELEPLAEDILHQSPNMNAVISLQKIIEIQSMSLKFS

Histone deacetylase 11 = target: T2, Histone deacetylase 11 (Homo sapiens, UniProt Q96DB2); assay: Inhibition of recombinant human HDAC11 using fluorogenic substrate by fluorescence microplate reader assay; outline: as §2
T2 sequence (Q96DB2 whole entry): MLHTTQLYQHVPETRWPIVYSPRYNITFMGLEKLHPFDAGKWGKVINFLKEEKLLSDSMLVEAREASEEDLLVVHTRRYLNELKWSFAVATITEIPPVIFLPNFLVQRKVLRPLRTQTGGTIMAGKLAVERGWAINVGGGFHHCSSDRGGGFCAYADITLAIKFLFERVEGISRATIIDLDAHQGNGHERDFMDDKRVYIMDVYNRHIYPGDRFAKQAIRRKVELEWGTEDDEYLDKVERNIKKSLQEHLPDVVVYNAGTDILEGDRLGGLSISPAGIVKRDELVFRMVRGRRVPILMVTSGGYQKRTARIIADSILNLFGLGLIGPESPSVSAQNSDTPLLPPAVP

Histone deacetylase 1 = Histone deacetylase 1 (Homo sapiens, UniProt Q13547); assay: Inhibition of recombinant human HDAC1 using fluorogenic substrate by fluorescence microplate reader assay; outline: as §2
Sequence of Histone deacetylase 1 (Q13547 whole entry): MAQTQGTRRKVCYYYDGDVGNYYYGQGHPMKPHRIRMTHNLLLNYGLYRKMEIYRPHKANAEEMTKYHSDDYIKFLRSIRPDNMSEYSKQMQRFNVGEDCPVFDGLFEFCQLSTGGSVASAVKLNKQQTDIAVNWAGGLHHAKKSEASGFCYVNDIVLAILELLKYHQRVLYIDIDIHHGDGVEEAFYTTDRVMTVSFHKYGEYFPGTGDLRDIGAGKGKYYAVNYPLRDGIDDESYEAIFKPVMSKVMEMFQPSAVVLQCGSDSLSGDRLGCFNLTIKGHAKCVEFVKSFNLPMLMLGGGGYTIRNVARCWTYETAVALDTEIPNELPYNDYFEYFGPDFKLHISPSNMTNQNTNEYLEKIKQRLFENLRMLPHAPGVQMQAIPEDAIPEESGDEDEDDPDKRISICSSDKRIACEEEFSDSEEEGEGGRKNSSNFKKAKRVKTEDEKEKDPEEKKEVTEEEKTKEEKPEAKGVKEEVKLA

Histone deacetylase 3 = Histone deacetylase 3 (Homo sapiens, UniProt O15379); assay: Inhibition of recombinant human HDAC3 using fluorogenic substrate by fluorescence microplate reader assay; outline: as §2
Sequence of Histone deacetylase 3 (O15379 whole entry): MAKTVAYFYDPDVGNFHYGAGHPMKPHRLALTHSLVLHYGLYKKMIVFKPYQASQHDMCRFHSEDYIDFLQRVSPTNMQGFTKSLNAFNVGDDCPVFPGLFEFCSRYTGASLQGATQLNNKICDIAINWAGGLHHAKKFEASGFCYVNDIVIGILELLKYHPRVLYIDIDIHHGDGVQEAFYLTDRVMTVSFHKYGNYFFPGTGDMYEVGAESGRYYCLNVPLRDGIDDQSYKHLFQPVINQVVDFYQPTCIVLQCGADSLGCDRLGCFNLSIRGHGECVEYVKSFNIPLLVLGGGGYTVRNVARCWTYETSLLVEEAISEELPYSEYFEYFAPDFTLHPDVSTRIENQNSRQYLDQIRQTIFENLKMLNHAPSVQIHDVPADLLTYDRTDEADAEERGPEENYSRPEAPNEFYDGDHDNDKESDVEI

[12] = target: T3, Protein deacetylase HDAC6 (Homo sapiens, UniProt Q9UBN7); assay: Inhibition of recombinant human HDAC6 using fluorogenic substrate by fluorescence microplate reader assay; outline: as §2
T3 sequence (Q9UBN7 whole entry): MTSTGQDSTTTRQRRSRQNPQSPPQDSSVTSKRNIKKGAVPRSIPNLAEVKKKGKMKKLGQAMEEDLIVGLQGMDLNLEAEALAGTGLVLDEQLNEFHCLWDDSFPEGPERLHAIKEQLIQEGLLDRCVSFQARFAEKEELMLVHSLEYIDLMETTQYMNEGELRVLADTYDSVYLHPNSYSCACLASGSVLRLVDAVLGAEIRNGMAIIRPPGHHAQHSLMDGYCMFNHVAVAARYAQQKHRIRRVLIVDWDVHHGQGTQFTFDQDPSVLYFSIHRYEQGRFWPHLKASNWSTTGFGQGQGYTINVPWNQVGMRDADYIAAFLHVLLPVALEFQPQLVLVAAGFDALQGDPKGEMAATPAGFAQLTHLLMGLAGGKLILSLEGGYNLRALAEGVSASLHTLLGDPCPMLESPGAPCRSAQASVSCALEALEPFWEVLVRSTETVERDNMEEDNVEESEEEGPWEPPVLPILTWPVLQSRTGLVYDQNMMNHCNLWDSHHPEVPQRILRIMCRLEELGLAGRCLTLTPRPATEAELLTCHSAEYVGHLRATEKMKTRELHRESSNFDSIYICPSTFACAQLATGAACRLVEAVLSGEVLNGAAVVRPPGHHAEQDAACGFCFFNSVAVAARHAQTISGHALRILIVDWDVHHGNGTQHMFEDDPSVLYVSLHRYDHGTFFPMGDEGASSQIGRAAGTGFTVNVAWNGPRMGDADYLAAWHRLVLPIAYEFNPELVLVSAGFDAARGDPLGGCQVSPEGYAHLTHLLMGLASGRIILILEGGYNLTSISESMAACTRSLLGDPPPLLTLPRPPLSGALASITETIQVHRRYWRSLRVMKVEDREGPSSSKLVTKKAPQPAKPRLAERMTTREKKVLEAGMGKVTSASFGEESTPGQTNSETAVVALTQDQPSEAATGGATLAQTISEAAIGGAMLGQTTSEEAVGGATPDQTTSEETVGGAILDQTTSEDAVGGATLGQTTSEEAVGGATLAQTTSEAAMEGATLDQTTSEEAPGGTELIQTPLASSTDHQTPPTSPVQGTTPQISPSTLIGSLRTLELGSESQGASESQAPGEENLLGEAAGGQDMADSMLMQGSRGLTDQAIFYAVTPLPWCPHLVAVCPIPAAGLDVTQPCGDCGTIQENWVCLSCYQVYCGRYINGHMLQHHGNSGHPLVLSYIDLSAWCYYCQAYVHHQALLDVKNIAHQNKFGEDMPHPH

- IC50 [1]: 887 nM
- IC50 [2]: 888 nM
- IC50 [3]: 893 nM
- IC50 [4]: 1000 nM
- IC50 [5]: > 5000 nM
- IC50 [6]: > 5000 nM
- IC50 [7]: > 5000 nM
- IC50 [8]: > 5000 nM
- IC50 [9]: > 5000 nM
- IC50 [10]: 1000 nM
- IC50 [11]: > 50000 nM
- IC50 (Histone deacetylase 4): 128 nM
- IC50 (Histone deacetylase 5): 148 nM
- IC50 (Histone deacetylase 9): 2.4 nM
- IC50 (Histone deacetylase 11): > 5000 nM
- IC50 (Histone deacetylase 1): > 5000 nM
- IC50 (Histone deacetylase 3): > 5000 nM
- IC50 [12]: > 5000 nM
SMILES: CC(C)(CNC(=O)c1cccc(-c2noc(C(F)(F)F)n2)c1)c1coc(-c2ccccc2)n1
